Tests used:
[1] = Stability in potassium phosphate buffer at pH 7.4 up to 4 hrs; assay type: physicochemical; conditions: pH 7.4, 4 h
Outline: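 Negative control run under the blood-incubation conditions but in 50 mM potassium phosphate buffer, pH 7.4, instead of blood. Genistein glucuronides (G-7-G plus G-4′-G, with aglycone) or sulfates (G-7-S plus G-4′-S, with aglycone) held at 37°C in a shaking water bath up to 4 h. Sampled at 0, 60, 120 and 240 min and read by UPLC-MS/MS.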

[2] = Biliary excretion in wild-type FVB mouse treated with genistein measured after 2.5 hrs post intestinal perfusion by UPLC-MS/MS analysis; assay type: ADME, Bile; conditions: in vivo, other
Outline: (§1)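 Gallbladder bile taken after 2.5 h of simultaneous small intestine/colon perfusion with 10 μM genistein (HBSS pH 7.4, 0.191 ml/min) in FVB or Bcrp1(−/−) mice (n = 4). Bile diluted 20-fold in HBSS, daidzein internal standard in acetonitrile added, dried and reconstituted. Genistein and conjugates quantified by UPLC-MS/MS.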

[3] = Biliary excretion in BCRP-/- mouse treated with genistein measured after 2.5 hrs post intestinal perfusion by UPLC-MS/MS analysis; assay type: ADME, Bile; conditions: in vivo, other; outline: as §1
Blood = test: Stability in Wistar rat blood at 3 uM up to 4 hrs by UPLC-MS/MS analysis; assay type: ADME, tissue-based
Outline: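 Genistein glucuronide mixture (G-7-G plus G-4′-G, 3 μM) with 3.8 μM genistein incubated in fresh rat whole blood, 37°C shaking water bath. Sampled at 0, 60, 120 and 240 min. Reaction stopped with acetonitrile containing daidzein internal standard. Genistein and conjugates quantified by UPLC-MS/MS using multiple reaction monitoring. n = 3.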

Stability [1]: Stable | Drug excretion [2]: metabolite_detected | Drug excretion [3]: metabolite_detected | Stability (Blood): Stable
SMILES: O=C(O)[C@H]1O[C@@H](Oc2cc(O)c3c(=O)c(-c4ccc(O)cc4)coc3c2)[C@H](O)[C@@H](O)[C@@H]1O

Reference: ChEMBL document CHEMBL3526009, “Breast cancer resistance protein (ABCG2) determines distribution of genistein phase II metabolites: reevaluation of the roles of ABCG2 in the disposition of genistein” (Drug Metab Dispos, 2012)
